Assay results as given in ChEMBL document CHEMBL1153326, “Benzo(h)quinoline derivatives as G-quadruplex binding agents” (Bioorg Med Chem Lett, 2009).

How the values were obtained:
Format in all cases: nucleic-acid assay
Nucleic Acid [1] = test: Selectivity for synthetic oligo 22G DNA G-quadruplex over synthetic oligo 17bp DNA duplex
Method in brief: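 Ratio of the thiazole-orange displacement binding constant for the 22G quadruplex to that for the 17 bp duplex. Both constants come from titrating compound into 0.25 µM oligo with dye in 10 mM cacodylate, pH 7.4, 100 mM KCl, taking the 50% loss of peak area as IC50, and applying a competitive binding model.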

Nucleic Acid [2] = test: Displacement of thiazole orange from synthetic oligo 22G DNA G-quadruplex by fluorescence displacement assay
Method in brief: (§1)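 Compound titrated into 0.25 µM oligonucleotide (22G quadruplex or 17 bp duplex) with thiazole orange in 10 mM cacodylate, pH 7.4, plus 100 mM KCl. Full fluorescence spectrum recorded after each addition and peak area plotted against compound concentration. Concentration cutting the area by 50% taken as IC50; binding constant calculated from a simple competitive binding model.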

Nucleic Acid [3] = test: Binding affinity to human telomeric DNA G-quadruplex assessed as melting temperature at 0.5 uM by fluorescein-rhodamine based FRET assay
Method in brief: (§2)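 Human telomeric-repeat G-quadruplex oligo carrying a 5'/3' fluorescein–rhodamine FRET pair. Compound at 0.5 µM with the oligo at half that concentration, in 10 mM cacodylate, 100 mM NaCl, pH 7.4. Heated from 20 to 80 °C at 1 °C/min with a 2 min equilibration at each step. Emission read at 518 nm; Tm taken from the melting curve, ΔTm against no compound.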

Nucleic Acid [4] = test: Binding affinity to human telomeric DNA G-quadruplex assessed as change in melting temperature at 0.5 uM by fluorescein-rhodamine based FRET assay; method in brief: as §2
Nucleic Acid [5] = test: Displacement of thiazole orange from synthetic oligo 17bp DNA duplex by fluorescence displacement assay; method in brief: as §1
Nucleic Acid [6] = test: Binding affinity to human telomeric DNA assessed as equilibrium binding constant by SPR
Method in brief: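 SPR steady-state analysis against human telomeric quadruplex and duplex DNA, with multiple injections over a range of drug concentrations. Binding constants derived from the relative instrument response.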

Nucleic Acid [7] = test: Binding affinity to DNA G-quadruplex

Ratio (Nucleic Acid [1]) | K (Nucleic Acid [2]) [×10⁵ /M] | Tm (Nucleic Acid [3]) [°C] | ΔTm (Nucleic Acid [4]) [°C] | K (Nucleic Acid [5]) [×10⁵ /M] | K (Nucleic Acid [6]) [×10⁵ /M] | Kapp (Nucleic Acid [7]) [×10⁴ /M] | SMILES
7.4 | 3.9 | 51.6 | 0.41 | 0.53 | 0.3 | – | CN(C)c1ccc(NC(=O)c2cc(=O)c3ccc4ccccc4c3[nH]2)cc1
0.37 | 0.19 | 54.9 | 3.69 | 0.5 | 0.5 | – | CN1CCN(CCNC(=O)c2c[nH]c3c(ccc4ccccc43)c2=O)CC1
0.51 | 1.4 | 56.5 | 5.29 | 2.5 | – | – | O=C(Nc1ccncc1)c1c[nH]c2c(ccc3ccccc32)c1=O
2.5 | 0.53 | 56 | 4.36 | 0.21 | 0.4 | – | O=C(NCCN1CCCC1)c1c[nH]c2c(ccc3ccccc32)c1=O
0.21 | 0.53 | 52.5 | 1.27 | 2.5 | – | – | O=C(NCCN1CCNCC1)c1cc(=O)c2ccc3ccccc3c2[nH]1
– | – | – | – | – | – | 2.7 | CN(C)CCCNC(=O)c1cc2[nH]c3c(cnc4ccc([N+](=O)[O-])cc43)c(=O)c2n1C
0.22 | 1.4 | 52.3 | 1.05 | 6 | – | – | O=C(Nc1ccccc1)c1c[nH]c2c(ccc3ccccc32)c1=O
0.05 | 0.05 | 52.2 | 1 | 1.1 | – | – | O=C(NCCN1CCCCC1)c1cc(=O)c2ccc3ccccc3c2[nH]1
0.4 | 0.3 | 52.4 | 1.19 | 0.75 | – | – | O=C(NCCN1CCNCC1)c1c[nH]c2c(ccc3ccccc32)c1=O
0.84 | 0.42 | 51.9 | 0.69 | 0.5 | – | – | O=C(Nc1ccncc1)c1cc(=O)c2ccc3ccccc3c2[nH]1
10.4 | 2.5 | 56.4 | 5.17 | 0.24 | – | – | O=C(NCCN1CCCCC1)c1c[nH]c2c(ccc3ccccc32)c1=O
0.71 | 0.53 | 51.4 | 0.19 | 0.74 | – | – | CN(C)c1ccc(NC(=O)c2c[nH]c3c(ccc4ccccc43)c2=O)cc1
0.55 | 0.23 | 52.6 | 1.35 | 0.41 | – | – | O=C(NCCN1CCCC1)c1cc(=O)c2ccc3ccccc3c2[nH]1
